The source made the active and inactive calls. No cut-off for these calls is given here.
Key:
[1] = Antagonist activity at human calcium receptor expressed in HEK293 cells assessed as inhibition of extracellular calcium-induced release of intracellular calcium strores into cytosol by FLIPR assay; assay type: functional, cell-based
Rattus norvegicus [2] = assay: (§1) Volume of distribution at steady state in Sprague-Dawley rat at 1 mg/kg, iv; assay type: ADME, organism-based; parameters: dose 1 mg/kg, route intravenous; settings: in vivo
How it was run: (§2)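 Male Sprague-Dawley rats, n = 2–5. iv dosing in glycerol formal containing 2% DMSO; po dosing as a spray dried dispersion. Plasma compound levels followed for PK parameters.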

Rattus norvegicus [3] = assay: (§3) Terminal half life in Sprague-Dawley rat at 1 mg/kg, iv; assay type: ADME, organism-based; parameters: dose 1 mg/kg, route intravenous; settings: in vivo; how it was run: as §2
[4] = AUC in Sprague-Dawley rat at 1 mg/kg, iv; assay type: ADME, organism-based; parameters: dose 1 mg/kg, route intravenous; settings: plasma; how it was run: as §2
[5] = Cmax in Sprague-Dawley rat at 1 mg/kg, iv; assay type: ADME, organism-based; parameters: dose 1 mg/kg, route intravenous; settings: in vivo; how it was run: as §2
[6] = Cmax in Sprague-Dawley rat at 10 mg/kg, po; assay type: ADME, organism-based; parameters: dose 10 mg/kg, route oral; settings: in vivo; how it was run: as §2
[7] = Tmax in Sprague-Dawley rat at 1 mg/kg, iv; assay type: ADME, organism-based; parameters: dose 1 mg/kg, route intravenous; settings: in vivo; how it was run: as §2
[8] = Plasma clearance in Sprague-Dawley rat at 1 mg/kg, iv; assay type: ADME, organism-based; parameters: dose 1 mg/kg, route intravenous; how it was run: as §2
[9] = as §1; assay type: ADME, organism-based; parameters: dose 1 mg/kg, route intravenous; settings: Sprague-Dawley, in vivo, read-out: Vdss; how it was run: as §2
[10] = as §3; assay type: ADME, organism-based; parameters: dose 1 mg/kg, route intravenous; settings: Sprague-Dawley, in vivo, read-out: beta t1/2 (converted); how it was run: as §2
Rattus norvegicus [11] = assay: Induction of bone formation in Sprague-Dawley rat assessed as stimulation of PTH level in plasma at 1 mg/kg, iv after 2 mins by ELISA; assay type: functional
How it was run: (§4)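 Male Sprague-Dawley rats, n = 5/6, given a single iv or po dose. Plasma PTH 1-84 measured by an ELISA specific for full-length rat PTH 1-84. Earliest sampling at ~2 min; comparison against baseline in vehicle-treated animals.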

Rattus norvegicus [12] = assay: Induction of bone formation in Sprague-Dawley rat assessed as stimulation of PTH level in plasma at 1 mg/kg, iv after 2 mins relative by ELISA to basal level; assay type: functional; how it was run: as §4
Rattus norvegicus [13] = assay: Induction of bone formation in Sprague-Dawley rat assessed as stimulation of PTH level in plasma at dose 10 mg/kg, po by ELISA; assay type: functional; how it was run: as §4
Rattus norvegicus [14] = assay: Induction of bone formation in Sprague-Dawley rat assessed as transient stimulation of PTH level in plasma at dose 10 mg/kg, po on day 1 by ELISA; assay type: functional, organism-based; parameters: dose 10 mg/kg
Rattus norvegicus [15] = assay: Induction of bone formation in Sprague-Dawley rat assessed as transient stimulation of PTH level in plasma at dose 10 mg/kg, po administered for 5 days measured on day 5 by ELISA; assay type: functional, organism-based; parameters: dose 10 mg/kg
Rattus norvegicus [16] = assay: Induction of bone formation in Sprague-Dawley rat assessed as sustained elevation of PTH level in plasma at dose 10 mg/kg, po administered for 5 days measured on day 5 by ELISA; assay type: functional, organism-based; parameters: dose 10 mg/kg
Rattus norvegicus [17] = species: Rattus norvegicus; assay: Ratio of AUC for 1-aminobenzotriazole led P450 inactivator pretreated Sprague-Dawley rat to AUC for normal Sprague-Dawley rat; assay type: ADME, organism-based; settings: in vivo
[18] = Plasma clearance in 1-aminobenzotriazole led P450 inactivator pretreated Sprague-Dawley rat at 1 mg/kg, iv; assay type: ADME, organism-based; parameters: dose 1 mg/kg, route intravenous
Rattus norvegicus [19] = species: Rattus norvegicus; assay: Ratio of half life for 1-aminobenzotriazole led P450 inactivator pretreated Sprague-Dawley rat to half life for normal Sprague-Dawley rat; assay type: ADME, organism-based; settings: in vivo
[20] = target: Voltage-gated inwardly rectifying potassium channel KCNH2 (Homo sapiens, UniProt Q12809); assay: Inhibition of human ERG
[21] = Half life in human; assay type: ADME, organism-based; settings: in vivo

Voltage-gated inwardly rectifying potassium channel KCNH2, sequence (Q12809 whole entry): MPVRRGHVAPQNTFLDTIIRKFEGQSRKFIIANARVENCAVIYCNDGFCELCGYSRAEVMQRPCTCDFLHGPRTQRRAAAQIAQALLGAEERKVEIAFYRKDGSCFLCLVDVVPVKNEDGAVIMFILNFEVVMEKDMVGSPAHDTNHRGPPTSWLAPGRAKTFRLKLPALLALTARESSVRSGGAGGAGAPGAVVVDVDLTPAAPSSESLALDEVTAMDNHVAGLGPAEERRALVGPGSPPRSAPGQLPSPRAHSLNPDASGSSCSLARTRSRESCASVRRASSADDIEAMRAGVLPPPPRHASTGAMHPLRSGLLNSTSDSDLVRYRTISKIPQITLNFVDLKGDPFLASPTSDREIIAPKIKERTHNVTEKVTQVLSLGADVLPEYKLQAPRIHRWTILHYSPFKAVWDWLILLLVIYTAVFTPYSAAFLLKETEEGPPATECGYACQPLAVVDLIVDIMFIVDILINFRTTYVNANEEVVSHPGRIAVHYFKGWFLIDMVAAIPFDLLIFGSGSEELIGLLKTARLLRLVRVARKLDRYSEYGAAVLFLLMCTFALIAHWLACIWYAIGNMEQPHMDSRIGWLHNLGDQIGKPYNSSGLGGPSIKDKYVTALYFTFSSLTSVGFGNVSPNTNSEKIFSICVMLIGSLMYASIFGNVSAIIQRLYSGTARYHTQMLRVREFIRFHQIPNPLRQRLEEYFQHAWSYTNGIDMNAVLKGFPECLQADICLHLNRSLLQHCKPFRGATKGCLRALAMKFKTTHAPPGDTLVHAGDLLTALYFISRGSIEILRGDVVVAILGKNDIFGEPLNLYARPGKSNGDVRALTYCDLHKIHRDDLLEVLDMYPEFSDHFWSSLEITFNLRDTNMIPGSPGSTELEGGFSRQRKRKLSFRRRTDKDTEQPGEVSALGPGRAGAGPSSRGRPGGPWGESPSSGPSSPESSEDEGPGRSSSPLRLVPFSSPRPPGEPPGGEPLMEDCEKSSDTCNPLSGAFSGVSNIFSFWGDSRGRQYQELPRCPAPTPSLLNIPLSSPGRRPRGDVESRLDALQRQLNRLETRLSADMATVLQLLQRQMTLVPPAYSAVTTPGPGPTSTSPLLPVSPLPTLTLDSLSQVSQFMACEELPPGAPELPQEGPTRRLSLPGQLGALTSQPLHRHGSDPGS

C[C@H](Cc1ccccc1)n1c(-c2ccccc2Cl)nc2ccnc(C(F)(F)F)c2c1=O
IC50 [1]: 152 nM

Cc1nccc2nc(-c3ccccc3O)n(CCc3ccccc3)c(=O)c12
IC50 [1]: 2990 nM

O=c1c2c(Cl)nccc2nc(-c2ccccc2O)n1CCc1ccccc1
IC50 [1]: 106 nM

C[C@H](Cc1ccccc1)n1c(-c2ncccc2O)nc2ccnc(C(F)(F)F)c2c1=O
IC50 [1]: 22 nM

O=c1c2c(C(F)(F)F)nccc2nc(-c2ccccc2O)n1CCc1ccccc1
IC50 [1]: 50 nM

O=c1c2c(C(F)(F)F)nccc2nc(-c2cscn2)n1CCc1ccccc1
IC50 [1]: 656 nM

C[C@H](Cc1ccccc1)n1c(-c2ncccc2Cl)nc2ccnc(C(F)(F)F)c2c1=O
IC50 [1]: 79 nM | Vdss (Rattus norvegicus [2]): 6 L/kg | beta t1/2 (Rattus norvegicus [3]): 57 min | AUC [4]: 810 ng·h/mL

C[C@H](Cc1ccc(F)c(F)c1)n1c(-c2ncccc2O)nc2ccnc(C(F)(F)F)c2c1=O
IC50 [1]: 8 nM | Cmax [5]: 133 ng/mL | Cmax [6]: 165 ng/mL | Tmax [7]: 18 min | clearance [8]: 46.5 mL/min/kg | Vd [9]: 8.6 L/kg | half-life [10]: 234 min | AUC [4]: 364 ng·h/mL | Activity (Rattus norvegicus [11]): 1303 pg/mL | fold change (FC) (Rattus norvegicus [12]): 10 | Activity (Rattus norvegicus [13]): 599 pg/mL | Activity (Rattus norvegicus [14]): Active | Activity (Rattus norvegicus [15]): Active | Activity (Rattus norvegicus [16]): inactive

O=c1c2c(C(F)(F)F)nccc2nc(-c2ncccc2O)n1CCC1CCCCC1
IC50 [1]: 36 nM | clearance [8]: 35.9 mL/min/kg | Vd [9]: 3.2 L/kg | half-life [10]: 37.2 min | AUC [4]: 490 ng·h/mL

O=c1c2c(C(F)(F)F)nccc2nc(-c2ccccc2O)n1CCc1ccccc1F
IC50 [1]: 132 nM

O=c1c2c(C(F)(F)F)nccc2nc(-c2ccccc2Cl)n1CCc1ccccc1
IC50 [1]: 1070 nM

C[C@H](Cc1ccccc1)n1c(-c2ccccc2O)nc2ccnc(C(F)(F)F)c2c1=O
IC50 [1]: 41 nM | Cmax [5]: 125 ng/mL | Cmax [6]: 350 ng/mL | Tmax [7]: 30 min | clearance [8]: 32.2 mL/min/kg | Vd [9]: 1.4 L/kg | half-life [10]: 36 min | Ratio (Rattus norvegicus [17]): 4 | AUC [4]: 518 ng·h/mL | clearance [18]: 7.8 mL/min/kg | Activity (Rattus norvegicus [11]): 921 pg/mL | Activity (Rattus norvegicus [13]): 620 pg/mL | Activity (Rattus norvegicus [14]): Active | Activity (Rattus norvegicus [15]): Active | Activity (Rattus norvegicus [16]): inactive | Ratio (Rattus norvegicus [19]): 7

O=c1c2c(OC3CCC3)nccc2nc(-c2ccccc2O)n1CCc1ccccc1
IC50 [1]: 435 nM

O=c1c2c(C(F)(F)F)nccc2nc(-c2ncccc2O)n1CCc1ccccc1F
IC50 [1]: 151 nM

Cc1cccnc1-c1nc2ccnc(C(F)(F)F)c2c(=O)n1[C@H](C)Cc1ccccc1
IC50 [1]: 226 nM

CC(C)(Cc1ccc2ccccc2c1)NC[C@@H](O)COc1cccc(Cl)c1C#N
Activity [20]: Active | half-life [21]: 480 min

C[C@H](Cc1ccccc1)n1c(-c2cscn2)nc2ccnc(C(F)(F)F)c2c1=O
IC50 [1]: 216 nM

C[C@H](Cc1ccccc1)n1c(-c2ncccc2C(F)(F)F)nc2ccnc(C(F)(F)F)c2c1=O
IC50 [1]: 64 nM | Cmax [5]: 100 ng/mL | Cmax [6]: 450 ng/mL | Tmax [7]: 78 min | Vdss (Rattus norvegicus [2]): 2.9 L/kg | beta t1/2 (Rattus norvegicus [3]): 48 min | AUC [4]: 1200 ng·h/mL

O=c1c2c(C(F)(F)F)nccc2nc(-c2cccc(F)c2O)n1CCc1ccccc1
IC50 [1]: 610 nM

O=c1c2c(N3CCCC3)nccc2nc(-c2ccccc2O)n1CCc1ccccc1
IC50 [1]: 5320 nM

C[C@@H](Cc1ccccc1)n1c(-c2ccccc2O)nc2ccnc(C(F)(F)F)c2c1=O
IC50 [1]: 158 nM

CC(=O)Nc1cccnc1-c1nc2ccnc(C(F)(F)F)c2c(=O)n1[C@H](C)Cc1ccccc1
IC50 [1]: 19 nM

COc1ccccc1CCn1c(-c2ncccc2O)nc2ccnc(C(F)(F)F)c2c1=O
IC50 [1]: 76 nM

C[C@H](Cc1ccccc1)n1c(-c2cccc(F)c2O)nc2ccnc(C(F)(F)F)c2c1=O
IC50 [1]: 25 nM | clearance [8]: 31.6 mL/min/kg | Vd [9]: 3.6 L/kg | half-life [10]: 91.8 min | AUC [4]: 528 ng·h/mL

CC(C)Oc1nccc2nc(-c3ccccc3O)n(CCc3ccccc3)c(=O)c12
IC50 [1]: 224 nM
